Experimental data from ChEMBL document CHEMBL1932942, “Antioxidant properties of 4-quinolones and structurally related flavones” (Bioorg Med Chem, 2012).
Calls of active or inactive are those of the source. The rule behind the calls is not given here.

Legend:
[1] = Antioxidant activity assessed as trolox equivalents ratio of AAPH-induced peroxyl radical scavenging activity at 0.01 mM by ORAC assay; assay type: functional
How it was run: (§1)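 Peroxyl scavenging in 75 mM potassium phosphate, pH 7.4. Compound in 10% DMSO (final) was mixed with 112 nM fluorescein, and 36 mM AAPH (final) was added. Fluorescence (ex 485/em 530 nm) was read every 5 min for 3 h. AUC was converted to Trolox equivalents against a Trolox curve (0–20 µM, duplicates). DMSO blank was subtracted. Mean of triplicates.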

[2] = Antioxidant activity assessed as trolox equivalents ratio of AAPH-induced peroxyl radical scavenging activity at 0.001 mM by ORAC assay; assay type: functional; how it was run: as §1
[3] = Antioxidant activity assessed as trolox equivalents ratio of AAPH-induced peroxyl radical scavenging activity at 0.1 mM by ORAC assay; assay type: functional; how it was run: as §1
[4] = Antioxidant activity assessed as AAPH-induced peroxyl radical scavenging activity at 1 mM by ORAC assay; assay type: functional
[5] = Antioxidant activity assessed as trolox equivalents ratio of ferric ion reducing activity using fe3+-TPTZ at 0.001 mM by FRAP assay; assay type: functional
How it was run: (§2)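 Compound in 10% DMSO (final) was mixed with FRAP reagent (300 mM acetate buffer pH 3.6, 10 mM TPTZ in 40 mM HCl, 20 mM FeCl3, 10:1:1). Reading at 37 °C, 595 nm, after a 3 min lag, then every 6 min to 33 min. Value at 33 min expressed as percent of the 0.1 mM Trolox standard. DMSO/reagent blank subtracted. Triplicates.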

[6] = Antioxidant activity assessed as trolox equivalents ratio of ferric ion reducing activity using fe3+-TPTZ at 0.01 mM by FRAP assay; assay type: functional; how it was run: as §2
[7] = Antioxidant activity assessed as trolox equivalents ratio of ferric ion reducing activity using fe3+-TPTZ at 0.1 mM by FRAP assay; assay type: functional; how it was run: as §2
[8] = Antioxidant activity assessed as ferric ion reducing activity using fe3+-TPTZ at 1 mM by FRAP assay; assay type: functional
Brain [9] = experiment: Antioxidant activity against toxin solution-induced lipid peroxidation in Sprague-Dawley rat brain homogenates assessed as free MDA levels per mg of tissue at 0.001 by TBARS assay; assay type: functional, tissue-based
Brain [10] = experiment: Antioxidant activity against toxin solution-induced lipid peroxidation in Sprague-Dawley rat brain homogenates assessed as free MDA levels per mg of tissue at 0.01 by TBARS assay; assay type: functional, tissue-based
How it was run: (§3)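 Adult Sprague Dawley rat brains (200–250 g) homogenised 10% (w/v) in PBS, pH 7.4. Peroxidation induced with toxin solution (0.5 mM H2O2, 0.488 mM FeCl3, 0.14 mM ascorbic acid, 2:1:1). Compounds given in 10% DMSO final, with a 10% DMSO blank. BHT, TCA and TBA added, then 60 °C incubation, ice cooling and butanol extraction. A530 read; nmol MDA equivalents/mg tissue from a TMP curve.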

Brain [11] = experiment: Antioxidant activity against toxin solution-induced lipid peroxidation in Sprague-Dawley rat brain homogenates assessed as free MDA levels per mg of tissue at 0.1 by TBARS assay; assay type: functional, tissue-based; how it was run: as §3
Brain [12] = experiment: Antioxidant activity against toxin solution-induced lipid peroxidation in Sprague-Dawley rat brain homogenates assessed as free MDA levels per mg of tissue at 1 by TBARS assay; assay type: functional, tissue-based; how it was run: as §3

## Oc1ccc2c(O)cc(-c3ccccc3)nc2c1
[1]
  Ratio: 26.4
[2]
  Ratio: 15.3
[3]
  Ratio: 57.5
[4]
  Activity: inactive
[5]
  Ratio: -3.48
[6]
  Ratio: -1.26
[7]
  Ratio: 1.41
[8]
  Activity: inactive
Brain [9]
  Activity: inactive
Brain [10]
  Activity: 0.69 nmol
Brain [11]
  Activity: 0.71 nmol
Brain [12]
  Activity: 0.72 nmol

## Oc1cc(-c2ccccc2)nc2c(O)cccc12
[1]
  Ratio: 26.1
[2]
  Ratio: 9.18
[3]
  Ratio: 65.4
[4]
  Activity: inactive
[5]
  Ratio: 3.56
[6]
  Ratio: 25.5
[7]
  Ratio: 97.7
[8]
  Activity: inactive
Brain [9]
  Activity: inactive
Brain [10]
  Activity: 0.58 nmol
Brain [11]
  Activity: 0.49 nmol
Brain [12]
  Activity: 0.27 nmol

## Oc1ccnc2ccccc12
[2]
  Ratio: 1.5
[4]
  Activity: inactive
[5]
  Ratio: 2.82
[6]
  Ratio: 1.69
[7]
  Ratio: 0.23
[8]
  Activity: inactive
Brain [9]
  Activity: inactive
Brain [10]
  Activity: 0.93 nmol
Brain [11]
  Activity: 0.92 nmol
Brain [12]
  Activity: 0.77 nmol

## O=c1cc(-c2ccccc2)oc2cc(O)ccc12
[4]
  Activity: inactive
[5]
  Ratio: 2.04
[6]
  Ratio: 2.52
[7]
  Ratio: 15.1
[8]
  Activity: inactive
Brain [9]
  Activity: inactive
Brain [10]
  Activity: 0.42 nmol
Brain [11]
  Activity: 0.48 nmol
Brain [12]
  Activity: 0.91 nmol

## Oc1cc(-c2ccccc2)nc2ccccc12
[3]
  Ratio: 1.91
[4]
  Activity: inactive
[5]
  Ratio: 0.53
[6]
  Ratio: 1.06
[7]
  Ratio: 4.79
[8]
  Activity: inactive
Brain [9]
  Activity: inactive
Brain [10]
  Activity: 0.91 nmol
Brain [11]
  Activity: 0.87 nmol
Brain [12]
  Activity: 0.87 nmol

## Oc1cccc2cccnc12
[1]
  Ratio: 30.5
[2]
  Ratio: 10.2
[3]
  Ratio: 55.4
[4]
  Activity: inactive
[5]
  Ratio: 2.65
[6]
  Ratio: 3.68
[7]
  Ratio: 15.4
[8]
  Activity: inactive
Brain [9]
  Activity: inactive
Brain [10]
  Activity: 0.93 nmol
Brain [11]
  Activity: 0.83 nmol
Brain [12]
  Activity: 0.07 nmol

## c1ccc2ncccc2c1
[2]
  Ratio: 1.4
[4]
  Activity: inactive
[5]
  Ratio: 1.97
[6]
  Ratio: 2.42
[7]
  Ratio: 0.98
[8]
  Activity: inactive
Brain [9]
  Activity: inactive
Brain [10]
  Activity: 0.8 nmol
Brain [11]
  Activity: 0.77 nmol
Brain [12]
  Activity: 0.73 nmol

## O=c1cc(-c2ccccc2)oc2ccc(O)cc12
[1]
  Ratio: 37.1
[2]
  Ratio: 21.4
[3]
  Ratio: 59
[4]
  Activity: inactive
[5]
  Ratio: 1.84
[6]
  Ratio: 2.47
[8]
  Activity: inactive
Brain [9]
  Activity: inactive
Brain [10]
  Activity: 0.82 nmol
Brain [11]
  Activity: 0.79 nmol
Brain [12]
  Activity: 0.63 nmol

## O=c1cc(-c2ccccc2)oc2ccccc12
[1]
  Ratio: 1.51
[3]
  Activity: inactive
[4]
  Ratio: 2.4
[5]
  Ratio: 0.2
[6]
  Ratio: 3.73
[7]
  Activity: inactive
[8]
  Ratio: 2.72
Brain [9]
  Activity: inactive
Brain [10]
  Activity: 0.78 nmol
Brain [11]
  Activity: 0.87 nmol
Brain [12]
  Activity: 0.83 nmol

## Oc1ccc2nc(-c3ccccc3)cc(O)c2c1
[1]
  Ratio: 29
[2]
  Ratio: 12.3
[3]
  Ratio: 58.3
[4]
  Activity: inactive
[5]
  Ratio: 2.14
[6]
  Ratio: 9.53
[7]
  Ratio: 58.9
[8]
  Activity: inactive
Brain [9]
  Activity: inactive
Brain [10]
  Activity: 0.48 nmol
Brain [11]
  Activity: 0.31 nmol
Brain [12]
  Activity: 0.05 nmol
